Data as given in ChEMBL document CHEMBL1926595, “Design and synthesis of 4,6-substituted-(diaphenylamino)quinazolines as potent EGFR inhibitors with antitumor activity” (Bioorg Med Chem, 2012).
pIC50: −log10 of the molar value.

Tests used:
[1] = system: HepG2; assay: Induction of apoptosis in human HepG2 cells after 3 days using annexin-V/PI double staining by flow cytometry; format: functional, cell-based
[2] = system: HepG2; assay: Induction of apoptosis in human HepG2 cells assessed as apoptotic cells at 2 uM after 3 days using annexin-V/PI double staining by flow cytometry (reference value: 0.98%); format: functional
[3] = system: HepG2; assay: Antiproliferative activity against human HepG2 cells after 48 hrs by MTT assay; format: functional, cell-based; conditions: HepG2, 48 h
How it was run: (§1)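 Cells were seeded at 7 × 10³ per well and, after 24 h, exposed while growing exponentially to a range of concentrations for 48 h. MTT (5 mg/mL stock in PBS) was added for 6 h, followed by 10% SDS in 0.01 N HCl for a further 4 h at 37 °C, then absorbance read at 570 nm. Survival was taken as % of untreated cells. IC50 came from 6-well replicates in at least two independent experiments.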

[4] = Antiproliferative activity against human A16-F10 cells after 48 hrs by MTT assay; format: functional, cell-based; conditions: A16-F10, 48 h; how it was run: as §1
[5] = system: HepG2; assay: Induction of apoptosis in human HepG2 cells assessed as apoptotic cells at 1 uM after 3 days using annexin-V/PI double staining by flow cytometry (reference value: 0.98%); format: functional
[6] = molecular target: Epidermal growth factor receptor (Homo sapiens, UniProt P00533); assay: Inhibition of EGFR expressed in baculovirus infected Sf9 cells assessed as inhibition of autophosphorylation preincubated for 10 mins measured after 1 hr by DELFIA/Time-Resolved Fluorometry
Chain of Epidermal growth factor receptor (P00533 whole entry): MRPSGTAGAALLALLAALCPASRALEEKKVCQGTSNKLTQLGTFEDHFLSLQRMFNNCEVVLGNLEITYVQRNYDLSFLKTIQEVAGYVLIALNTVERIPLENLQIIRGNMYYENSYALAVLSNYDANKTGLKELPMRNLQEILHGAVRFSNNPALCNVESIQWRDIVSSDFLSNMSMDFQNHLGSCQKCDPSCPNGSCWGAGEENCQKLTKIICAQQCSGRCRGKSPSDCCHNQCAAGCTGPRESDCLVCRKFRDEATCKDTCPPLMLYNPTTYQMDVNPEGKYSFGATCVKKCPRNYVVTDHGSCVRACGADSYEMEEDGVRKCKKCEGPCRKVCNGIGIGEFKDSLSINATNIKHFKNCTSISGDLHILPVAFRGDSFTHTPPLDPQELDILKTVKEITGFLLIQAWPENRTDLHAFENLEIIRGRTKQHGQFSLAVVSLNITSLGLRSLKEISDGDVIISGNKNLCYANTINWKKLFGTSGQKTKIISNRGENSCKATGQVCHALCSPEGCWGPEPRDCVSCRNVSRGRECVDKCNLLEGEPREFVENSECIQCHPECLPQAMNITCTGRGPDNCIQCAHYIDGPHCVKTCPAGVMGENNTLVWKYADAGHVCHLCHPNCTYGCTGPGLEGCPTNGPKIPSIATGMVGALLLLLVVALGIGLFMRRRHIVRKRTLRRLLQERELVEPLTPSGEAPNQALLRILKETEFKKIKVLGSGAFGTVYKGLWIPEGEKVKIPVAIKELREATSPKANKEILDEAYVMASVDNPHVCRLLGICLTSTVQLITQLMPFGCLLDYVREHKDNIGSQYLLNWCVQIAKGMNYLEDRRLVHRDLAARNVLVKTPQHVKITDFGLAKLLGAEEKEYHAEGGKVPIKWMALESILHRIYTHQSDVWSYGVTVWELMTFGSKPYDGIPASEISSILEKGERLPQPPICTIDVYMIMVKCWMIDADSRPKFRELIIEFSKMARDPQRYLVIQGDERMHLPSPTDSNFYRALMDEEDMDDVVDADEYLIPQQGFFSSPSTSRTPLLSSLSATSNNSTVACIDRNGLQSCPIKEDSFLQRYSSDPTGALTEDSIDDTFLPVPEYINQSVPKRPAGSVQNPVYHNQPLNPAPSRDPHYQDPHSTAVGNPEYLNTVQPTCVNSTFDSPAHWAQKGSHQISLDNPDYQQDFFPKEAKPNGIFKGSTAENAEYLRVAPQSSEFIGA

pIC50 [3]	pIC50 [6]	SMILES	Activity [1]	Activity [2]	pIC50 [4]	Activity [5]
6.55		Oc1ccc(CNc2ccc3ncnc(Nc4cccc(Br)c4)c3c2)cc1	Dose-dependent effect	54.2%	6.23	20.8%
5.27		COc1ccc(CNc2ccc3ncnc(Nc4cccc(Br)c4)c3c2)cc1			4.98	
5.82	5.73	Oc1ccc(CNc2ccc3ncnc(Nc4cccc(Cl)c4)c3c2)cc1			5.80	
5.56		Brc1cccc(Nc2ncnc3ccc(NCc4ccccc4Br)cc23)c1			5.36	
5.42	5.25	Clc1cccc(Nc2ncnc3ccc(NCc4ccc(Br)cc4)cc23)c1			5.40	
5.28		COc1ccc(CNc2ccc3ncnc(Nc4cccc(Cl)c4)c3c2)cc1			5.07	
5.85	5.50	Brc1ccc(CNc2ccc3ncnc(Nc4cccc(Br)c4)c3c2)cc1			5.66	
5.75		Fc1ccc(CNc2ccc3ncnc(Nc4cccc(Br)c4)c3c2)cc1			5.68	
5.01	4.86	COc1ccccc1CNc1ccc2ncnc(Nc3cccc(Cl)c3)c2c1			4.83	
5.27		Clc1cccc(Nc2ncnc3ccc(NCc4ccccc4Cl)cc23)c1			5.15	
5.74		Clc1ccccc1CNc1ccc2ncnc(Nc3cccc(Br)c3)c2c1			5.43	
5.57		Fc1ccc(CNc2ccc3ncnc(Nc4cccc(Cl)c4)c3c2)cc1			5.53	
5.38		Clc1cccc(Nc2ncnc3ccc(NCc4ccccc4Br)cc23)c1			5.23	
5.75	5.36	Clc1ccc(CNc2ccc3ncnc(Nc4cccc(Cl)c4)c3c2)cc1			5.57	
6.04	5.79	Clc1ccc(CNc2ccc3ncnc(Nc4cccc(Br)c4)c3c2)cc1			5.74	
5.90	5.49	Oc1ccccc1CNc1ccc2ncnc(Nc3cccc(Br)c3)c2c1			5.73	
5.05	4.95	COc1ccccc1CNc1ccc2ncnc(Nc3cccc(Br)c3)c2c1			4.90	
5.68	5.45	Oc1ccccc1CNc1ccc2ncnc(Nc3cccc(Cl)c3)c2c1			5.50	
		C#Cc1cccc(Nc2ncnc3cc(OCCOC)c(OCCOC)cc23)c1 [ERLOTINIB]			7.70	
